Experimental data: PubChem BioAssay
Calls of active or inactive are those of the source.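 Rule for the calls, unless noted: active = viability at or under a set limit in both replicates, limit being median viability minus 3 SD (cut at about 48% in these data, passing the limit was not always enough); inconclusive = at or under the limit in just one replicate; inactive = at or above the limit in both replicates.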

Assays:
[1] = Her2 expression decrease, cell viability multiplex – SKBR3 breast tumor cells, AlphaScreen, ATP viability, primary screen (AID 461;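 active = Her2 level under about 52% in both replicate screens, with viability over 70% of control, limit read from the data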;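 for Her2 level: lower value means less Her2 protein in the cells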;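 for viability: percent of carrier control wells set as 100% viability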); conditions: SKBR3 Her2 protein level, 18-24 h, measured here: SKBR3 viability, ATP luminescence, at 10 µM
[2] = biological target: Receptor tyrosine-protein kinase erbB-2 (Homo sapiens) (UniProt P04626); test: as above; conditions: 18-24 h, at 10 µM, stronger effect = lower value
Sequence of Receptor tyrosine-protein kinase erbB-2 (Homo sapiens) (P04626 whole entry, looked up): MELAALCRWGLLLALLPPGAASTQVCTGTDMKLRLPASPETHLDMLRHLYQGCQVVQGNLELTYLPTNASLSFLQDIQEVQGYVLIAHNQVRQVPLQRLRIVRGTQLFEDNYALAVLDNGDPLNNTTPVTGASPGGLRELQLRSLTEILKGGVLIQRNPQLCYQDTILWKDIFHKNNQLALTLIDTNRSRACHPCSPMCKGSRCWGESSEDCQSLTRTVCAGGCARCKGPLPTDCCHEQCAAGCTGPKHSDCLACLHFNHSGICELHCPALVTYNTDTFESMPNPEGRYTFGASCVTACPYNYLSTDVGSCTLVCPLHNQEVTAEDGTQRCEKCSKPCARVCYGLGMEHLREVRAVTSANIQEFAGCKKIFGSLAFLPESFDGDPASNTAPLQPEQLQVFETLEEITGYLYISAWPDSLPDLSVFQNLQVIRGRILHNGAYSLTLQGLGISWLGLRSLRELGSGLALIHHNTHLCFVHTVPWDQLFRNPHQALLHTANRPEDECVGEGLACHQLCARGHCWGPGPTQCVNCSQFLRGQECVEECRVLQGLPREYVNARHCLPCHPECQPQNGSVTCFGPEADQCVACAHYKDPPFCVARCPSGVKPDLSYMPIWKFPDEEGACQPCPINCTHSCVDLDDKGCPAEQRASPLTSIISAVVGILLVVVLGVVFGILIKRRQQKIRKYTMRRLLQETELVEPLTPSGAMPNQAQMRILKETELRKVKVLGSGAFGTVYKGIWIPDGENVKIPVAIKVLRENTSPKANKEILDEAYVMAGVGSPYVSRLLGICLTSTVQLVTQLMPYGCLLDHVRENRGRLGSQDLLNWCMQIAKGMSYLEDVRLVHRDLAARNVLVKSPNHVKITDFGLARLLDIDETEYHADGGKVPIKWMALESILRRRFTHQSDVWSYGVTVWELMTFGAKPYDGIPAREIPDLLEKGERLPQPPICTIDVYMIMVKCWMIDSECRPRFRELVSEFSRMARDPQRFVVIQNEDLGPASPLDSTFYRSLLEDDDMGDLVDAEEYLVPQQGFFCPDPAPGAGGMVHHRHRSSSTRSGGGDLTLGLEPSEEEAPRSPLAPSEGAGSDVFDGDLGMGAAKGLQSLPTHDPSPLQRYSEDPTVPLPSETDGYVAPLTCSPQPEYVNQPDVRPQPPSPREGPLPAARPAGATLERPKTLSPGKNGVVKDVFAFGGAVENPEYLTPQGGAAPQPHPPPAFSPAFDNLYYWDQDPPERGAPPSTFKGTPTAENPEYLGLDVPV

[3] = reduced viability of SK-BR-3 breast cancer cells – cell-based, 24 h, human, pilot screen (AID 572;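 active = viability at or below 10% of carrier control in both of two separate runs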;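 note: compound exposure lasted between 18 and 24 h rather than exactly 24 h; 100% = carrier-treated control wells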); conditions: SK-BR-3 viability, CellTiter-Glo luminescence, at 10 µM, stronger effect = lower value
[4] = HUVEC growth inhibition – cell-based, human, primary screen (AID 575;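 active = viability at or below 30% in both replicate assays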;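 note: 100% = median of untreated cell wells with 0.1% DMSO on each plate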); conditions: HUVEC proliferation, CellTiter-Glo luminescence, 72 h; at 10 µM; stronger effect = lower value
Procedure, shortened: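 Test system – primary HUVEC, no more than 12 passages · Dosing – one dose, 10 µM final, 0.1% DMSO · Times – 72 h treatment at 37 °C · Measured by – ATP-based CellTiter-Glo luminescent read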

[5] = H69AR cell proliferation blockers – human, duplicate replicates, primary screen (AID 580); conditions: H69AR lung tumor cells viability, ATP luminescence, 72 h; at 10 µM; stronger effect = lower value;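 note: 100% = mean luminescence of untreated wells and 0% = no signal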
[6] = MRP1 drug-resistance reversers in H69AR cells – cell-based, doxorubicin co-treatment, pilot screen (AID 601;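 active = viability loss from added drug above about 55%, and viability with drug at most 40%, in both replicates, limit read from the data, passing the limit was not always enough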); conditions: CellTiter-Glo, 72 h, at 10 µM; for differential viability (reversal): stronger effect = higher value
[7] = yeast transport mutant growth inhibition pilot in 384-well plates, post-Golgi transport modulator project (AID 636; in the data active = inhibition above about 31%); conditions: absorbance 615 nm, about 18 h, stronger effect = higher value
[8] = growth suppression of yeast trafficking mutant, preliminary HTS, modulators of trafficking downstream of Golgi apparatus project, 1536-format plate, OD 615 nm (AID 637; in the data active = inhibition above about 30%); conditions: yeast transport mutant growth, absorbance 615 nm, 18 h; stronger effect = higher value
[9] = H69AR cells + 2 uM doxorubicin, measured here: viability with 2 uM doxorubicin, stronger effect = lower value
[10] = H69AR cells, compound alone cytotoxicity

CCCNS(=O)(=O)c1ccc(OCC(=O)NCc2ccco2)cc1
viability [1]: 93.5% | Her2 level [2]: 120% (inactive) | viability [3]: 93.5% (inactive) | viability [4]: 91.3% (inactive) | viability [5]: 83.7% (inactive) | differential viability (reversal) ([6]; H69AR cells + 2 uM doxorubicin): -3.46% (inactive) | viability [6, 9]: 87.2% | viability [6, 10]: 83.7% | inhibition [7]: 1.6% (inactive) | inhibition [8]: -3.65% (inactive)

CCOC(=O)CNc1ccc2c(c1)OCO2
viability [1]: 88% | Her2 level [2]: 90% (inactive) | viability [3]: 88% (inactive) | viability [4]: 76.6% (inactive) | viability [5]: 98.7% (inactive) | differential viability (reversal) ([6]; H69AR cells + 2 uM doxorubicin): 13.2% (inactive) | viability [6, 9]: 85.6% | viability [6, 10]: 98.7% | inhibition [7]: -5% (inactive) | inhibition [8]: -2.3% (inactive)

CCN(CC)c1ccc(NC(=O)CN2CCN(CC(=O)Nc3ccccc3F)CC2)cc1
viability [1]: 81.5% | Her2 level [2]: 93.5% (inactive) | viability [3]: 81.5% (inactive) | viability [4]: 80.2% (inactive) | viability [5]: 99.6% (inactive) | differential viability (reversal) ([6]; H69AR cells + 2 uM doxorubicin): 11% (inactive) | viability [6, 9]: 88.6% | viability [6, 10]: 99.6% | inhibition [7]: -3.95% (inactive) | inhibition [8]: -1.33% (inactive)

O=C(CCS(=O)(=O)c1cc(Br)cc2c1N(C(=O)C1CC1)CC2)NCC1CCCO1 (stereo not given)
viability [1]: 122% | Her2 level [2]: 110% (inactive) | viability [3]: 122% (inactive) | viability [4]: 95.5% (inactive) | viability [5]: 81.8% (inactive) | differential viability (reversal) ([6]; H69AR cells + 2 uM doxorubicin): -3.57% (inactive) | viability [6, 9]: 85.4% | viability [6, 10]: 81.8% | inhibition [7]: 0.51% (inactive) | inhibition [8]: 11.8% (inactive)

CC(C)(C)n1ncc2c(=O)n(CC(=O)NCc3ccco3)cnc21
viability [1]: 91.5% | Her2 level [2]: 94% (inactive) | viability [3]: 91.5% (inactive) | viability [4]: 111% (inactive) | viability [5]: 68.5% (inactive) | differential viability (reversal) ([6]; H69AR cells + 2 uM doxorubicin): -12.3% (inactive) | viability [6, 9]: 80.8% | viability [6, 10]: 68.5% | inhibition [7]: -1.45% (inactive) | inhibition [8]: -10.5% (inactive)

O=c1ccc2cc3c([nH]c4ccc(Br)cc43)oc-2c1O
viability [1]: 146% | Her2 level [2]: 87% (inactive) | viability [3]: 146% (inactive) | viability [4]: 91.7% (inactive) | viability [5]: 78.3% (inactive) | differential viability (reversal) ([6]; H69AR cells + 2 uM doxorubicin): -3.78% (inactive) | viability [6, 9]: 82.1% | viability [6, 10]: 78.3% | inhibition [7]: -4.16% (inactive) | inhibition [8]: -3.81% (inactive)

COc1ccc(C)cc1S(=O)(=O)N1CCN(Cc2ccccc2)CC1
viability [1]: 98% | Her2 level [2]: 94.5% (inactive) | viability [3]: 98% (inactive) | viability [4]: 96.1% (inactive) | viability [5]: 91.2% (inactive) | differential viability (reversal) ([6]; H69AR cells + 2 uM doxorubicin): -1.38% (inactive) | viability [6, 9]: 92.6% | viability [6, 10]: 91.2% | inhibition [7]: -2.24% (inactive) | inhibition [8]: 1.13% (inactive)

COc1cccc(C(c2nnnn2CCc2ccccc2)N2CCN(c3ccccc3)CC2)c1OC (stereo not given)
viability [1]: 91% | Her2 level [2]: 88% (inactive) | viability [3]: 91% (inactive) | viability [4]: 109% (inactive) | viability [5]: 83.1% (inactive) | differential viability (reversal) ([6]; H69AR cells + 2 uM doxorubicin): -7.96% (inactive) | viability [6, 9]: 91% | viability [6, 10]: 83.1% | inhibition [7]: 13.1% (inactive) | inhibition [8]: -1.13% (inactive)

CCN(CC)CCCN1C(=O)C(=O)/C(=C(/O)c2ccccc2)C1c1ccccn1 (stereo not given)
viability [1]: 96.5% | Her2 level [2]: 100% (inactive) | viability [3]: 96.5% (inactive) | viability [4]: 111% (inactive) | viability [5]: 96% (inactive) | differential viability (reversal) ([6]; H69AR cells + 2 uM doxorubicin): 6.26% (inactive) | viability [6, 9]: 89.7% | viability [6, 10]: 96% | inhibition [7]: -1.35% (inactive) | inhibition [8]: -4.92% (inactive)

CCN(CC)S(=O)(=O)c1ccc(NC2CCCc3ccccc32)nc1 (stereo not given)
viability [1]: 71.5% | Her2 level [2]: 77% (inactive) | viability [3]: 71.5% (inactive) | viability [4]: 88.6% (inactive) | viability [5]: 86% (inactive) | differential viability (reversal) ([6]; H69AR cells + 2 uM doxorubicin): 0.97% (inactive) | viability [6, 9]: 85.1% | viability [6, 10]: 86% | inhibition [7]: -4.46% (inactive) | inhibition [8]: -3.17% (inactive)

c1coc(Cn2nnnc2CN2CCN(C3CCCC3)CC2)c1
viability [1]: 90.5% | Her2 level [2]: 107% (inactive) | viability [3]: 90.5% (inactive) | viability [4]: 92.8% (inactive) | viability [5]: 93.2% (inactive) | differential viability (reversal) ([6]; H69AR cells + 2 uM doxorubicin): 4.64% (inactive) | viability [6, 9]: 88.6% | viability [6, 10]: 93.2% | inhibition [7]: -4.67% (inactive) | inhibition [8]: -8.41% (inactive)

CCOC(=O)C1=C(C)Nc2nnnn2C1c1c[nH]c2ccccc12 (stereo not given)
viability [1]: 110% | Her2 level [2]: 94% (inactive) | viability [3]: 110% (inactive) | viability [4]: 77.3% (inactive) | viability [5]: 104% (inactive) | differential viability (reversal) ([6]; H69AR cells + 2 uM doxorubicin): 7.95% (inactive) | viability [6, 9]: 95.8% | viability [6, 10]: 104% | inhibition [7]: -2.93% (inactive) | inhibition [8]: 15.6% (inactive)

Cc1c(=O)n(OCc2ccccn2)c2ccccc2[n+]1[O-]
viability [1]: 84% | Her2 level [2]: 76% (inactive) | viability [3]: 84% (inactive) | viability [4]: 105% (inactive) | viability [5]: 94.2% (inactive) | differential viability (reversal) ([6]; H69AR cells + 2 uM doxorubicin): 8.18% (inactive) | viability [6, 9]: 86% | viability [6, 10]: 94.2% | inhibition [7]: -5.92% (inactive) | inhibition [8]: -1.27% (inactive)

CC(=O)NCCn1c(SCC(=O)NCC2CCCO2)nc2ccccc2c1=O (stereo not given)
viability [1]: 95% | Her2 level [2]: 99% (inactive) | viability [3]: 95% (inactive) | viability [4]: 109% (inactive) | viability [5]: 98.5% (inactive) | differential viability (reversal) ([6]; H69AR cells + 2 uM doxorubicin): 10.1% (inactive) | viability [6, 9]: 88.4% | viability [6, 10]: 98.5% | inhibition [7]: -0.26% (inactive) | inhibition [8]: -8.1% (inactive)

c1ccc(CNc2ccc3c(c2)ncn3C2CCCCC2)nc1
viability [1]: 97% | Her2 level [2]: 107% (inactive) | viability [3]: 97% (inactive) | viability [4]: 96% (inactive) | viability [5]: 96.8% (inactive) | differential viability (reversal) ([6]; H69AR cells + 2 uM doxorubicin): 2.95% (inactive) | viability [6, 9]: 93.8% | viability [6, 10]: 96.8% | inhibition [7]: -1.05% (inactive) | inhibition [8]: -2.73% (inactive)

Cn1c(=O)c2c(nc(NCCCO)n2C/C=C/c2ccccc2)n(C)c1=O
viability [1]: 73.5% | Her2 level [2]: 70.5% (inactive) | viability [3]: 73.5% (inactive) | viability [4]: 85.7% (inactive) | viability [5]: 83.2% (inactive) | differential viability (reversal) ([6]; H69AR cells + 2 uM doxorubicin): -14.8% (inactive) | viability [6, 9]: 98% | viability [6, 10]: 83.2% | inhibition [7]: -4.08% (inactive) | inhibition [8]: -0.17% (inactive)
